Where “and” joins values, the source holds several entries; their conditions need not be identical. Equal entries are not always repeated.
Assays:
[1] = biological target: T1, Potassium voltage-gated channel subfamily A member 5 (Homo sapiens, UniProt P22460); assay: Inhibition of human voltage-gated potassium channel subunit Kv1.5 expressed in Xenopus oocytes; assay type: cell-based, Oocyte
Summary of the method: (§1)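 Compounds came from a 10 mM DMSO stock diluted into ND96. Read-out was percent inhibition of the compound-free control current. For IC50, 3–4 concentrations were each tested at least twice and fitted with a variable-slope Hill equation.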

[2] = biological target: T1, Potassium voltage-gated channel subfamily A member 5; assay: Inhibition of human voltage-gated potassium channel subunit Kv1.5 expressed in Xenopus oocytes at 10 uM; assay type: cell-based; settings: Oocyte
Summary of the method: as §1, with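 “Human Kv1.5 cRNA (0.2–0.5 ng) was injected into Xenopus oocytes kept at 18 °C. […] Compounds” for “Compounds”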

hERG (KCNH2) = hERG (KCNH2) (Homo sapiens, UniProt Q12809); assay: Inhibition of human Potassium channel HERG expressed in Xenopus oocytes at 10 uM; assay type: cell-based, Oocyte; settings: Xenopus oocytes expressing human hERG
hERG (KCNH2), sequence (Q12809 whole entry): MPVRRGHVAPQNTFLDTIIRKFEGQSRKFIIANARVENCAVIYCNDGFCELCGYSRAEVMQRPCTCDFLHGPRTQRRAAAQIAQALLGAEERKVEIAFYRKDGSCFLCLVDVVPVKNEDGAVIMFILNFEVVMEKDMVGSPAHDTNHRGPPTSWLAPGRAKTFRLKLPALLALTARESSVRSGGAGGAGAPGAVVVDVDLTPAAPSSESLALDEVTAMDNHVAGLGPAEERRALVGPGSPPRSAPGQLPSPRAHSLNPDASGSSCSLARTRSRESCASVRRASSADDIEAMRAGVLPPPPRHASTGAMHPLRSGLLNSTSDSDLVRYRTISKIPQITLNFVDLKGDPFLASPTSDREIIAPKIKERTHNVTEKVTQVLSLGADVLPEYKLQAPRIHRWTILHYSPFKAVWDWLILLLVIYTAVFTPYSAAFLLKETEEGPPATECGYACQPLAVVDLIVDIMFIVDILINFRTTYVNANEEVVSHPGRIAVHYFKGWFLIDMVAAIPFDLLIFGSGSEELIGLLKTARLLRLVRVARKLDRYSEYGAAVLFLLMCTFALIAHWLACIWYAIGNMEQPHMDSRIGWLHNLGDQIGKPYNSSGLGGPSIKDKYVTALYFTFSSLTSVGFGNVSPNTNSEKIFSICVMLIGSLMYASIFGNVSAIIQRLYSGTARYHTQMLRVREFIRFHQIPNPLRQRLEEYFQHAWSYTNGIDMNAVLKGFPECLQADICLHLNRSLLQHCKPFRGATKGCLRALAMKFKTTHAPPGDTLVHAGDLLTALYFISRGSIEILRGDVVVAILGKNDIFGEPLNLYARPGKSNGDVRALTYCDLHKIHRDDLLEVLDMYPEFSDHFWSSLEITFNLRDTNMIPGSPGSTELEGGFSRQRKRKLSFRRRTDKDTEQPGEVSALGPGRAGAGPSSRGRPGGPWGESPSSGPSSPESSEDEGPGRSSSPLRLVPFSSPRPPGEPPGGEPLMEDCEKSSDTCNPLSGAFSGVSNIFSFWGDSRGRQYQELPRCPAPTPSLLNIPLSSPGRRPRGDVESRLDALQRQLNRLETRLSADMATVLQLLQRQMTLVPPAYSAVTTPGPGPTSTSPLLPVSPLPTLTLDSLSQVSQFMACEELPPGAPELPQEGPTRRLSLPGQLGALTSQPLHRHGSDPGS

[3] = biological target: Potassium voltage-gated channel subfamily A member 3 (Homo sapiens, UniProt P22001); assay: Inhibition of human voltage-gated potassium channel subunit Kv1.3 expressed in Xenopus oocytes; assay type: cell-based, Oocyte
Potassium voltage-gated channel subfamily A member 3, sequence (P22001 whole entry): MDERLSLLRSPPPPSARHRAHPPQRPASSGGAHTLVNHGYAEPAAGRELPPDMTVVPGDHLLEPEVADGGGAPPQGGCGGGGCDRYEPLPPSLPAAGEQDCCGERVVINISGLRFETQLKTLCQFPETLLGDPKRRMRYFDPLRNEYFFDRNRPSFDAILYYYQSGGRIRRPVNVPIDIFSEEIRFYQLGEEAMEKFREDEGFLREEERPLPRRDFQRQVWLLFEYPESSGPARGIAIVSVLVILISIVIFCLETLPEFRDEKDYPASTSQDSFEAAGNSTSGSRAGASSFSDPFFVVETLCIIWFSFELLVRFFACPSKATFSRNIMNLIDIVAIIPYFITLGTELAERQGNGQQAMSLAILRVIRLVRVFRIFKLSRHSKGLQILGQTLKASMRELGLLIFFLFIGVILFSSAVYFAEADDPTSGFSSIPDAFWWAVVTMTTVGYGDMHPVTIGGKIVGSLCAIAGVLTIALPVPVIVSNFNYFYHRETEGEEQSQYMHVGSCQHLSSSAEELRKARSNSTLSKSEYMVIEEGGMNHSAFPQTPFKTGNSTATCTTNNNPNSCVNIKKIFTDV
Summary of the method: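 Kv1.3 was expressed in Xenopus oocytes and recorded by two-microelectrode voltage clamp, handled like the Kv1.5 assay. Compounds were diluted from a 10 mM DMSO stock into ND96 superfusate. Percent inhibition of the control current at 3–4 concentrations was fitted with a variable-slope dose–response equation to give IC50.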

T1 sequence (P22460 whole entry): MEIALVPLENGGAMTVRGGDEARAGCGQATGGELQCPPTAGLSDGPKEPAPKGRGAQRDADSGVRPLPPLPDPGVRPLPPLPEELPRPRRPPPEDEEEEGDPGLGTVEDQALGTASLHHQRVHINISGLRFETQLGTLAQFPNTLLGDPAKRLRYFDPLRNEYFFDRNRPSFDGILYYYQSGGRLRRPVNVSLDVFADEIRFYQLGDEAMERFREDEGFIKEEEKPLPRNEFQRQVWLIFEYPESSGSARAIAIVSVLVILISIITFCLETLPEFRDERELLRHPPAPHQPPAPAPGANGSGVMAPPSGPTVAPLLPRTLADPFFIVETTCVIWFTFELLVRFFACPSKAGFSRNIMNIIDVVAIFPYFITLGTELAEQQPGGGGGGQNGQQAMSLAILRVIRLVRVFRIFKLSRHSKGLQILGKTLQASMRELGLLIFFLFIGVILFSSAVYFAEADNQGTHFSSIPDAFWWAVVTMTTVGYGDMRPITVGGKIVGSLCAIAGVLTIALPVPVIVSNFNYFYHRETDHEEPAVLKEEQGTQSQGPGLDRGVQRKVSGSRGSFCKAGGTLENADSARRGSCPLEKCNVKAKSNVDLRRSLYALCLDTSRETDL

Compound	IC50 [1]	further results
CC(C)CCNC(=O)c1ccncc1-c1ccccc1CNC(=O)OCc1ccccc1	12000 nM	–
COc1ccc(S(=O)(=O)NC(=O)NCc2ccccc2-c2ccccc2C(=O)NCc2ccc(F)cc2F)cc1	–	inhibition [2]: 7%
Cc1cccc(CNC(=O)OCc2ccccc2)c1-c1c(C)cccc1C(=O)NCCc1ccccn1	1700 nM	–
C[C@@H](CC(=O)NCc1ccccc1-c1ccccc1C(=O)NCCc1ccccn1)c1ccccc1	1000 nM	–
CC(C)CCOC(=O)c1ccccc1-c1ccccc1CNC(=O)OCc1ccccc1	–	inhibition [2]: 8%
C[C@H](OC(=O)NCc1ccccc1-c1ccccc1C(=O)NCCc1ccccn1)c1ccccc1	–	inhibition at 10 µM (hERG (KCNH2)): 11%; IC50 [3]: 500 nM
CC(C)CCNC(=O)c1ccccc1-c1ccncc1CNC(=O)OCc1ccccc1	7000 nM	–
CC(C)CCNC(=O)c1cccnc1-c1ccccc1CNC(=O)OCc1ccccc1	7800 nM	–
O=C(NCc1ccccc1-c1ccccc1C(=O)NCCc1ccccn1)OCc1ccccc1	–	inhibition at 10 µM (hERG (KCNH2)): 7%; IC50 [3]: 2300 nM
O=C(NC1CCCCC1)c1cccc2cccc(NS(=O)(=O)c3ccc(Cl)cc3)c12	9500 nM	–
O=C(NCc1ccccc1-c1ccccc1C(=O)NCc1ccc(F)cc1F)OCc1ccccc1	1200 nM	–
Cc1cccc(CNC(=O)OCc2ccccc2)c1-c1c(C)cccc1C(=O)NCCC(C)C	1000 nM and 1300 nM	–
CN(C)CC(C)(C)CNC(=O)c1ccccc1-c1ccccc1CNC(=O)OCc1ccccc1	2200 nM	–
CC(C)CCNC(=O)c1ccccc1-c1ccccc1CNCCc1ccccc1	4000 nM	–

Source: ChEMBL document CHEMBL1145963, “Identification, synthesis, and activity of novel blockers of the voltage-gated potassium channel Kv1.5” (J Med Chem, 2003)
